{
  "source": "ChEMBL document CHEMBL1130227",
  "about": "“(S)-homo-AMPA, a specific agonist at the mGlu6 subtype of metabotropic glutamic acid receptors” (J Med Chem, 1997)",
  "key": {"[1]": {"biological_target": "Metabotropic glutamate receptor 7 (Rattus norvegicus, UniProt P35400)", "sequence (P35400 whole entry)": "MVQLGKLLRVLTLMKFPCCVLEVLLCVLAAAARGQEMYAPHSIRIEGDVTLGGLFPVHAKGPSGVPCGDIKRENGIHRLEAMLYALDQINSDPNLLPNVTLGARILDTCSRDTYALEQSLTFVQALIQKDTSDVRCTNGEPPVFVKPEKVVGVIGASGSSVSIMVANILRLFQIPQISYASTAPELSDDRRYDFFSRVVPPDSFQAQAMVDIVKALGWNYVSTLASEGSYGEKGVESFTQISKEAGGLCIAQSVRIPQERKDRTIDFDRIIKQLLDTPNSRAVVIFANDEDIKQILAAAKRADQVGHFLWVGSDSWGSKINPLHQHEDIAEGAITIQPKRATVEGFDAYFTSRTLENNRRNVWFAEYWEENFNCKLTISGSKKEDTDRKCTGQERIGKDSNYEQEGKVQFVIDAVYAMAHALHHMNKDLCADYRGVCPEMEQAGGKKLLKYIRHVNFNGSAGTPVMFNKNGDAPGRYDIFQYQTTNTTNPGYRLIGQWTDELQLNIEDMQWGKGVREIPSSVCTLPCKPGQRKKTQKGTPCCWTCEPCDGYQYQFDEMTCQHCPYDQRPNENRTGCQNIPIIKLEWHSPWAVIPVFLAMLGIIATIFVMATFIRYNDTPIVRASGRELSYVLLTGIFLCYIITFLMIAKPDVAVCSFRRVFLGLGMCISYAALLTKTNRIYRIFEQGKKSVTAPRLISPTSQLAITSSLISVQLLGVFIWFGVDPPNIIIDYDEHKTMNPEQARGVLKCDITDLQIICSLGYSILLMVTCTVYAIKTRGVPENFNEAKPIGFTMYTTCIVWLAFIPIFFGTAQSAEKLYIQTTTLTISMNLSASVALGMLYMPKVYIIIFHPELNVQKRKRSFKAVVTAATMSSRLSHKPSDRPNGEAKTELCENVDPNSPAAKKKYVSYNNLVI", "experiment": "Effect on Metabotropic glutamate receptor 7", "in_short": "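mGlu7-expressing CHO cells run in the forskolin (10 μM)/IBMX (1 mM) cAMP assay for 10 min, with cAMP measured by RIA as percent inhibition. Test ligand at 10 mM. For antagonism, 20 min preincubation, then ligand plus 1 mM (S)-AP4 as the agonist. Run at least twice in triplicate.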"}, "[2]": {"biological_target": "Metabotropic glutamate receptor 4 (Rattus norvegicus, UniProt P31423)", "experiment": "Effect on Metabotropic glutamate receptor 4", "in_short": "(§1)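 Stably transfected CHO cells (mGlu3, mGlu4a or mGlu6) incubated 10 min in PBS with ligand, 10 μM forskolin and 1 mM IBMX. cAMP measured by RIA; agonism taken as percent decrease of forskolin-induced cAMP versus control. For antagonism, 20 min preincubation with ligand in PBS/1 mM IBMX, then 10 min with ligand plus 30 μM (S)-Glu, forskolin and IBMX. EC50 ± SEM from at least two independent experiments in triplicate.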"}, "[3]": {"biological_target": "Metabotropic glutamate receptor 3 (Rattus norvegicus, UniProt P31422)", "sequence (P31422 whole entry)": "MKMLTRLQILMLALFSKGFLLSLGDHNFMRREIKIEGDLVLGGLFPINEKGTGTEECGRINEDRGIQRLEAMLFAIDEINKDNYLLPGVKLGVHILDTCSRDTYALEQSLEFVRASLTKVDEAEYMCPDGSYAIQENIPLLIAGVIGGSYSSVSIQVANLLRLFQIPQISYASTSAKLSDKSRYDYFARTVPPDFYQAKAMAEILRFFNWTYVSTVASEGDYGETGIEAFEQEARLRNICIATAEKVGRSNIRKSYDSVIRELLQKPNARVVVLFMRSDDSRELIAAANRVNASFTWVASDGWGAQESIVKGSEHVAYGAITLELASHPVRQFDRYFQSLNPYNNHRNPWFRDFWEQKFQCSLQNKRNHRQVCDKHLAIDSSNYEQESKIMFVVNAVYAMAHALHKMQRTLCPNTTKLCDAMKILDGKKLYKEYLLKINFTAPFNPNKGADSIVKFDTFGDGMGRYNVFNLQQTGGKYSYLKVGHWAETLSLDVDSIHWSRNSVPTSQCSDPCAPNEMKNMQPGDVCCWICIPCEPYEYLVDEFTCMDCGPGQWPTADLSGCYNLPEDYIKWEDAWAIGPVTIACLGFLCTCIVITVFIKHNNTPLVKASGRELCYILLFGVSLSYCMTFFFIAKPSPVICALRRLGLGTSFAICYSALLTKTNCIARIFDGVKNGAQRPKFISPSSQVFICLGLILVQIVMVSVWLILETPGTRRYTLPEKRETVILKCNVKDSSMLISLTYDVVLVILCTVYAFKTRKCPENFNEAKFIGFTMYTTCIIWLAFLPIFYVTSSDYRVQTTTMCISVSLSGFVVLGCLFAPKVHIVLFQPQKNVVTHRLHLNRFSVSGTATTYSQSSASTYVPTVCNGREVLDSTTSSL", "experiment": "Effect on Metabotropic glutamate receptor 3", "in_short": "as §1"}, "[4]": {"biological_target": "Metabotropic glutamate receptor 2 (Rattus norvegicus, UniProt P31421)", "experiment": "Effect on Metabotropic glutamate receptor 2", "in_short": "(§2)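 Stably transfected CHO cells grown in DMEM with 2 mM glutamine, 1% proline and 10% dialyzed FCS, at 37 °C in 5% CO2. Cells seeded 2 days before assay. Ligand tested at 1 mM, both alone and with 30 μM (S)-Glu. Each experiment run at least twice in triplicate.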"}, "[5]": {"biological_target": "Metabotropic glutamate receptor 6 (Rattus norvegicus, UniProt P35349)", "sequence (P35349 whole entry)": "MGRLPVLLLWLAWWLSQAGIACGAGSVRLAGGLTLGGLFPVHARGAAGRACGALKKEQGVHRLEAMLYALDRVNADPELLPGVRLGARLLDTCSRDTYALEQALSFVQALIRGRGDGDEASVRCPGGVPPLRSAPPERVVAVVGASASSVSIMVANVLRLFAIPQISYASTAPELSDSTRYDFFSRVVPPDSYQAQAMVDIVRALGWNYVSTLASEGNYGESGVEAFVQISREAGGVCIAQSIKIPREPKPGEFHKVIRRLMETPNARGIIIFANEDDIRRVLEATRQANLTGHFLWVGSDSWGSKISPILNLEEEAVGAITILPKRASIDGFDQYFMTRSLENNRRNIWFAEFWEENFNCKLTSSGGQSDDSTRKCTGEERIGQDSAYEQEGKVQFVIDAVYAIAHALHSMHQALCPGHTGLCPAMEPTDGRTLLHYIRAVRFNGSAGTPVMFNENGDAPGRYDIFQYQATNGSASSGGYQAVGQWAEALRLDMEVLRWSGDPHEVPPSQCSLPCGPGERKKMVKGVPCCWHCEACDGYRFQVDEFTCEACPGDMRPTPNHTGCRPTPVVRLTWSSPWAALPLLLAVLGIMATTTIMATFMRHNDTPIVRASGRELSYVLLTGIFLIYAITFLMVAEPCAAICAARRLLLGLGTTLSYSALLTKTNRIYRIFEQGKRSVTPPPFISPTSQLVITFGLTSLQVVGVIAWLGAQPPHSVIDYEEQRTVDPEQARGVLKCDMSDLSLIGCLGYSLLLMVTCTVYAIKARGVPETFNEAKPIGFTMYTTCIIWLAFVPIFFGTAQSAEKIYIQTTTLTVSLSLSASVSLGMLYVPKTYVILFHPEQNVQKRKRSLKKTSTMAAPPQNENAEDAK", "experiment": "Effect on Metabotropic glutamate receptor 6", "in_short": "as §1"}, "[6]": {"biological_target": "Metabotropic glutamate receptor 1 (Rattus norvegicus, UniProt P23385)", "sequence (P23385 whole entry)": "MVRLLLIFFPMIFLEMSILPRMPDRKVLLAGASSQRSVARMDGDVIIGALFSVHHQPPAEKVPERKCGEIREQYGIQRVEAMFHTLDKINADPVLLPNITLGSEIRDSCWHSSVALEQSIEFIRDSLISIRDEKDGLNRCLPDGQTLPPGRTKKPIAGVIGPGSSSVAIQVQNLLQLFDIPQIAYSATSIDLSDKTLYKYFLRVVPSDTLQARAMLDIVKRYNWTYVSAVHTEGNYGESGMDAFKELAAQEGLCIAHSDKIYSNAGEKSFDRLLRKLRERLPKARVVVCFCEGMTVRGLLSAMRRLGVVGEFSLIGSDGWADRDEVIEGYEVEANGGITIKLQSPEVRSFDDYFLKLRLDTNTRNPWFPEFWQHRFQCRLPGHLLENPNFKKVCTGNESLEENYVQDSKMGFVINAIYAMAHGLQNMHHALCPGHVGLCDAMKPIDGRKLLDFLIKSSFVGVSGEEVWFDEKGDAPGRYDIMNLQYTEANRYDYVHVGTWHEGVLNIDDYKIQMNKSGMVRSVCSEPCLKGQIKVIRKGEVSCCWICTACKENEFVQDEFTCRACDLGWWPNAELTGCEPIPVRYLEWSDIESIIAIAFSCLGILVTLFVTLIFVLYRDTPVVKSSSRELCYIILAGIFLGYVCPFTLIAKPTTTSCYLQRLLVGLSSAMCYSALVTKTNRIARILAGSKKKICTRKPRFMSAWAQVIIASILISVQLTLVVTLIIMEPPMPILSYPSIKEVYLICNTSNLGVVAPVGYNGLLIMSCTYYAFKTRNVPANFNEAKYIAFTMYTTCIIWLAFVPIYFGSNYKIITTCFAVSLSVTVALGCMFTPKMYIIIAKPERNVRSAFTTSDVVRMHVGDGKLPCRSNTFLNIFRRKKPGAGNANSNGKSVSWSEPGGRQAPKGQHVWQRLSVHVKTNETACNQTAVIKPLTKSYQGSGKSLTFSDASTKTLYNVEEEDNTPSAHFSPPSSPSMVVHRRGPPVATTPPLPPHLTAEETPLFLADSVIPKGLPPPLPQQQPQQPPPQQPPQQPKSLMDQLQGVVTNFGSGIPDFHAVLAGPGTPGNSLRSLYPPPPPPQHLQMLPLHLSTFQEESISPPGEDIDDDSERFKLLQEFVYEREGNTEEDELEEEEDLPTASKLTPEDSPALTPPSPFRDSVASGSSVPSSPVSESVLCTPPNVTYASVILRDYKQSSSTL", "experiment": "Effect on Metabotropic glutamate receptor 1", "in_short": "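CHO cells stably expressing mGlu1a, plated two days before assay and labelled with [3H]inositol (2 μCi/mL) for 24 h. Ligand given in PBS–LiCl for 20 min; read-out is 3H mono-, bis- and tris-inositol phosphates separated by ion exchange, expressed as fold increase over control. For antagonism, a 20 min ligand preincubation was followed by ligand plus 30 μM (S)-Glu. At least two experiments, each in triplicate.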"}, "Glutamate NMDA receptor": {"biological_target": "Glutamate NMDA receptor", "experiment": "Inhibitory activity against N-methyl-D-aspartate glutamate receptor", "format": "protein-complex assay"}, "[7]": {"biological_target": "Metabotropic glutamate receptor 5 (Rattus norvegicus, UniProt P31424)", "sequence (P31424 whole entry)": "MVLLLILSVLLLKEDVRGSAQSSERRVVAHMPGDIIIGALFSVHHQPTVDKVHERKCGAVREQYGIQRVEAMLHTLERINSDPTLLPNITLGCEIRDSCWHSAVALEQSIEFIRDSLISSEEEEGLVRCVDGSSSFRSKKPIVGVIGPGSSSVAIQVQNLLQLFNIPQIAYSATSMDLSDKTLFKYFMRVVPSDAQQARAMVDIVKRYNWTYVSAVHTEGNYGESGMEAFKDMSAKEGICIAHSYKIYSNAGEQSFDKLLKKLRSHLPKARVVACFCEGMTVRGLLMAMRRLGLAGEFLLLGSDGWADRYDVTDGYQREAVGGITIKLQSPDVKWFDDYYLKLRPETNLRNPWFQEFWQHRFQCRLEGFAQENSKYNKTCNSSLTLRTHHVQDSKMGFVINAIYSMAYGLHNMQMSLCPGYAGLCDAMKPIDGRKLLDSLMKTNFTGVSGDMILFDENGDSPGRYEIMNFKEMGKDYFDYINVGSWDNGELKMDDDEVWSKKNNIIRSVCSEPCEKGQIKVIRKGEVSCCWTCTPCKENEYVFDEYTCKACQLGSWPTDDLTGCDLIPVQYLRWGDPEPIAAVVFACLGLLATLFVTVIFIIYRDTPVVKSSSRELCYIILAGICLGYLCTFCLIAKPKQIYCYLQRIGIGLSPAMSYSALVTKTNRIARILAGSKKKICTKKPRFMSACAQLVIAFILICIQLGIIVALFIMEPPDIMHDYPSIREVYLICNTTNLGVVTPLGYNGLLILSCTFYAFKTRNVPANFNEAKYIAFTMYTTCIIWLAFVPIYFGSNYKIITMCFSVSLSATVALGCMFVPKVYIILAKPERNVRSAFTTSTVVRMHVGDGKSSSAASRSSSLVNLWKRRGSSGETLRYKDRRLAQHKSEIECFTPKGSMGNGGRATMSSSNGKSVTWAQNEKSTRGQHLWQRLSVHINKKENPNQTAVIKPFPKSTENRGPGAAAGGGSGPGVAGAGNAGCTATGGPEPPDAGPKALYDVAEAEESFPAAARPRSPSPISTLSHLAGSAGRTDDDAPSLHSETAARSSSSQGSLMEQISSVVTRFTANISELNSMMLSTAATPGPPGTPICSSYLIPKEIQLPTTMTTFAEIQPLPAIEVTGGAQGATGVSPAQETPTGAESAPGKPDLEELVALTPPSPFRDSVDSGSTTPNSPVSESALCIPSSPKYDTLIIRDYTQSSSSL", "experiment": "Effect on Metabotropic glutamate receptor 5", "in_short": "as §2"}},
  "data": [
    {"smiles": "N[C@H](CCC(=O)O)C(=O)O", "note": "[D-GLUTAMATE]", "values": [
      {"measurement": "EC50", "setting": "[1]", "result": 5400, "unit": "µM"},
      {"measurement": "EC50", "setting": "[2]", "result": 12, "unit": "µM"},
      {"measurement": "EC50", "setting": "[3]", "result": 9, "unit": "µM"}
    ]},
    {"smiles": "N[C@@H](CCCC(=O)O)C(=O)O", "note": "[(S)-2-AMINOADIPIC ACID]", "values": [
      {"measurement": "EC50", "setting": "[2]", "result": "> 3000", "unit": "µM"},
      {"measurement": "EC50", "setting": "[4]", "result": 35, "unit": "µM"},
      {"measurement": "EC50", "setting": "[5]", "result": 140, "unit": "µM"},
      {"measurement": "EC50", "setting": "[6]", "result": "> 1000", "unit": "µM"}
    ]},
    {"smiles": "Cc1o[nH]c(=O)c1CC[C@@H](N)C(=O)O", "values": [
      {"measurement": "EC50", "setting": "[1]", "result": "> 5000", "unit": "µM"},
      {"measurement": "EC50", "setting": "[2]", "result": "> 1000", "unit": "µM"},
      {"measurement": "IC50", "setting": "Glutamate NMDA receptor", "result": 131, "unit": "µM"},
      {"measurement": "EC50", "setting": "[4]", "result": "> 1000", "unit": "µM"},
      {"measurement": "EC50", "setting": "[7]", "result": "> 1000", "unit": "µM"},
      {"measurement": "EC50", "setting": "[3]", "result": "> 1000", "unit": "µM"},
      {"measurement": "EC50", "setting": "[5]", "result": "> 1000", "unit": "µM"},
      {"measurement": "EC50", "setting": "[6]", "result": "> 1000", "unit": "µM"}
    ]},
    {"smiles": "Cc1onc(O)c1CC[C@H](N)C(=O)O", "values": [
      {"measurement": "EC50", "setting": "[1]", "result": "> 5000", "unit": "µM"},
      {"measurement": "EC50", "setting": "[2]", "result": "> 1000", "unit": "µM"},
      {"measurement": "EC50", "setting": "[4]", "result": "> 1000", "unit": "µM"},
      {"measurement": "EC50", "setting": "[7]", "result": "> 1000", "unit": "µM"},
      {"measurement": "EC50", "setting": "[3]", "result": "> 1000", "unit": "µM"},
      {"measurement": "EC50", "setting": "[5]", "result": 58, "unit": "µM"},
      {"measurement": "EC50", "setting": "[6]", "result": "> 1000", "unit": "µM"}
    ]},
    {"smiles": "Cc1onc(O)c1CCC(N)C(=O)O", "note": "(stereo not given)", "values": [
      {"measurement": "EC50", "setting": "[2]", "result": "> 3000", "unit": "µM"},
      {"measurement": "EC50", "setting": "[4]", "result": "> 1000", "unit": "µM"},
      {"measurement": "EC50", "setting": "[5]", "result": 82, "unit": "µM"},
      {"measurement": "EC50", "setting": "[6]", "result": "> 1000", "unit": "µM"}
    ]},
    {"smiles": "N[C@@H](CCP(=O)(O)O)C(=O)O", "values": [
      {"measurement": "EC50", "setting": "[1]", "result": 252, "unit": "µM"},
      {"measurement": "EC50", "setting": "[2]", "result": 0.91, "unit": "µM"},
      {"measurement": "EC50", "setting": "[4]", "result": 1000, "unit": "µM"},
      {"measurement": "EC50", "setting": "[7]", "result": "> 1000", "unit": "µM"},
      {"measurement": "EC50", "setting": "[5]", "result": 0.57, "unit": "µM"},
      {"measurement": "EC50", "setting": "[6]", "result": 1000, "unit": "µM"}
    ]},
    {"smiles": "N[C@H](CCCC(=O)O)C(=O)O", "values": [
      {"measurement": "EC50", "setting": "[4]", "result": "> 1000", "unit": "µM"},
      {"measurement": "EC50", "setting": "[5]", "result": "> 1000", "unit": "µM"},
      {"measurement": "EC50", "setting": "[6]", "result": "> 1000", "unit": "µM"}
    ]}
  ]
}
